Data on 21 compounds can be found in ChEMBL document CHEMBL1145205, “Synthesis and biological evaluation of 1,2,4-triazinylphenylalkylthiazolecarboxylic acid esters as cytokine-inhibiting antedrugs with strong bronchodilating effects in an animal model of asthma” (J Med Chem, 2005).

A short description of series [1]: Percent conversion of compound in human lung S9 fraction after 60 min of administration. Conditions: read-out: Conversion. Type of series: ADME. Put shortly: (§1)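 Test compound at 10^-6 M incubated at 37 °C in phosphate buffered saline with human liver S9 (10 µg protein/ml) or human lung S9 (50 µg protein/ml); samples taken at 0, 15 and 60 min; parent compound quantified by LC-MS/MS using MRM transition of parent to daughter ion; percent converted after 60 min.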

The subject of series [2] is PBL. Nature of the series: Percent inhibition of interleukin-5 production in human whole blood assay after 10e-6 M treatment. Type of series: functional.
In series [3] the test system is PBL. Briefly: Percent inhibition of interleukin-5 production in human whole blood assay after 10e-7 M treatment. Type of series: functional.
Series [4] is described as follows: Percent conversion of compound in human liver fraction after 60 min of administration. Conditions: read-out: Conversion. It counts as ADME, tissue-based. The procedure, abridged:
as §1

For `CC(C)(c1nc(-c2ccccc2)c(C(=O)OCCc2ccccc2)s1)c1c(Cl)cc(-n2ncc(=O)[nH]c2=O)cc1Cl`, the metabolised at 1 h in series [1] was 24%; in series [4], 94%. The Inhibition in series [2] turned out to be 88%; in series [3], 62%.

Consider `COC(=O)c1sc(C(C)(C)c2c(Cl)cc(-n3ncc(=O)[nH]c3=O)cc2Cl)nc1-c1ccccc1`, for which the metabolised at 1 h came to 47% in series [1] and 49% in series [4]. Besides, the values for the Inhibition in series [2] and in series [3] were 93% and 84%, respectively.

Turning to `CC(C)=CCOC(=O)c1sc(C(C)(C)c2c(Cl)cc(-n3ncc(=O)[nH]c3=O)cc2Cl)nc1-c1ccccc1`, the metabolised at 1 h in series [1] was 6%; in series [4], 65%. Besides, the Inhibition in series [2] was determined as 73%; in series [3], 55%.

Turning to `CC(C)(C)OC(=O)c1sc(C(C)(C)c2c(Cl)cc(-n3ncc(=O)[nH]c3=O)cc2Cl)nc1-c1ccccc1`, the figures for the metabolised at 1 h in series [1] and in series [4] were 0% and 7%, respectively. Also, the figures for the Inhibition in series [2] and in series [3] were 89% and 79%, respectively.

On to `CCCOC(=O)c1sc(C(C)(C)c2c(Cl)cc(-n3ncc(=O)[nH]c3=O)cc2Cl)nc1-c1ccccc1`, for which the metabolised at 1 h is 23% in series [1] and 68% in series [4]. Further, the figures for the Inhibition in series [2] and in series [3] were 96% and 69%, respectively.

Take `CC(C)(c1nc(-c2ccccc2)c(C(=O)OCCCO)s1)c1c(Cl)cc(-n2ncc(=O)[nH]c2=O)cc1Cl`: the metabolised at 1 h in series [1] was 8%; in series [4] it was 76%. Moreover, the Inhibition in series [2] amounted to 83%; in series [3] it was 58%.

`CCCCCOC(=O)c1sc(C(C)(C)c2c(Cl)cc(-n3ncc(=O)[nH]c3=O)cc2Cl)nc1-c1ccccc1`: the metabolised at 1 h in series [1] is 32%; in series [4], 72%. Moreover, the Inhibition turned out to be 91% in series [2] and 54% in series [3].

Take `CCCCOC(=O)c1sc(C(C)(C)c2c(Cl)cc(-n3ncc(=O)[nH]c3=O)cc2Cl)nc1-c1ccccc1`: the figures for the metabolised at 1 h in series [1] and in series [4] were 18% and 86%, respectively. Moreover, the Inhibition in series [2] is listed as 88%; in series [3], 51%.

Take `CC(C)OC(=O)c1sc(C(C)(C)c2c(Cl)cc(-n3ncc(=O)[nH]c3=O)cc2Cl)nc1-c1ccccc1`: the metabolised at 1 h in series [1] stood at 1%; in series [4] it was 10%. Further, the Inhibition in series [2] is 94%; in series [3], 85%.

As for `CC(C)(c1nc(-c2ccccc2)c(C(=O)OCCO)s1)c1c(Cl)cc(-n2ncc(=O)[nH]c2=O)cc1Cl`, the metabolised at 1 h in series [1] stood at 0%; in series [4], 1%. The Inhibition in series [2] was 93%; in series [3] it was 66%.

In the case of `CC(C)COC(=O)c1sc(C(C)(C)c2c(Cl)cc(-n3ncc(=O)[nH]c3=O)cc2Cl)nc1-c1ccccc1`, the metabolised at 1 h in series [1] is 27%; in series [4] it was 80%. The Inhibition in series [2] is 90%; in series [3] it was 56%.

As for `CC(C)(c1nc(-c2ccccc2)c(C(=O)OCC(F)(F)F)s1)c1c(Cl)cc(-n2ncc(=O)[nH]c2=O)cc1Cl`, the metabolised at 1 h worked out at 36% in series [1] and 38% in series [4]. The Inhibition in series [2] is recorded as 92%; in series [3] it was 75%.

For the compound `CC(C)(c1nc(-c2ccccc2)c(C(=O)OCCOc2ccccc2)s1)c1c(Cl)cc(-n2ncc(=O)[nH]c2=O)cc1Cl`, the metabolised at 1 h in series [1] is 21%; in series [4], 73%. In addition, the values for the Inhibition in series [2] and in series [3] were 83% and 70%, respectively.

With `CCOC(=O)c1sc(C(C)(C)c2c(Cl)cc(-n3ncc(=O)[nH]c3=O)cc2Cl)nc1-c1ccccc1`, the metabolised at 1 h in series [1] was 17%; in series [4], 29%. In addition, the Inhibition in series [2] is recorded as 94%; in series [3], 67%.

Take `C=CCOC(=O)c1sc(C(C)(C)c2c(Cl)cc(-n3ncc(=O)[nH]c3=O)cc2Cl)nc1-c1ccccc1`: the metabolised at 1 h in series [1] amounted to 23%; in series [4], 68%. The Inhibition in series [2] is 96%; in series [3], 69%.

With `CC(C)(c1nc(-c2ccccc2)c(C(=O)OCC#N)s1)c1c(Cl)cc(-n2ncc(=O)[nH]c2=O)cc1Cl`, the metabolised at 1 h in series [1] worked out at 34%; in series [4] it was 61%. The Inhibition in series [2] came to 91%; in series [3] it was 74%.

Turning to `CC(=O)COC(=O)c1sc(C(C)(C)c2c(Cl)cc(-n3ncc(=O)[nH]c3=O)cc2Cl)nc1-c1ccccc1`, the metabolised at 1 h in series [1] came to 19%; in series [4], 64%. The figures for the Inhibition in series [2] and in series [3] were 85% and 57%, respectively.

For the compound `CC#CCOC(=O)c1sc(C(C)(C)c2c(Cl)cc(-n3ncc(=O)[nH]c3=O)cc2Cl)nc1-c1ccccc1`, the metabolised at 1 h came to 3% in series [1] and 1% in series [4]. The values for the Inhibition in series [2] and in series [3] were 100% and 96%, respectively.

`CC(C)(c1nc(-c2ccccc2)c(C(=O)OCC2CC2)s1)c1c(Cl)cc(-n2ncc(=O)[nH]c2=O)cc1Cl`: the metabolised at 1 h in series [1] stood at 27%; in series [4] it was 87%. For the same compound, the Inhibition in series [2] was determined as 92%; in series [3] it was 56%.

Consider `CC(C)(c1nc(-c2ccccc2)c(C(=O)O)s1)c1c(Cl)cc(-n2ncc(=O)[nH]c2=O)cc1Cl`, for which the metabolised at 1 h in series [1] and in series [4] was 0% each time. In addition, the Inhibition in series [2] and in series [3] was 0% throughout.

For `C#CCOC(=O)c1sc(C(C)(C)c2c(Cl)cc(-n3ncc(=O)[nH]c3=O)cc2Cl)nc1-c1ccccc1`, the values for the metabolised at 1 h in series [1] and in series [4] were 20% and 55%, respectively. Further, the Inhibition is recorded as 90% in series [2] and 87% in series [3].
